# PAFAH1B3 FP inh = PAFAH1B3 enzyme inhibitors, primary screen, biochemical, fluorescence polarization, human; Platelet-activating factor acetylhydrolase IB subunit alpha1 (Homo sapiens), Q15102; recombinant PAFAH1B3, FP-rhodamine probe; inhibition, % at 3.39 µM; 0.28% of 340,000 active;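 active means inhibition above the screen-wide average of all tested compounds plus 3 SD, cut at about 25% in these data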;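 further: 0% = enzyme with DMSO only and 100% = wells lacking PAFAH1B3 protein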
# Target sequence (Q15102 whole entry, looked up): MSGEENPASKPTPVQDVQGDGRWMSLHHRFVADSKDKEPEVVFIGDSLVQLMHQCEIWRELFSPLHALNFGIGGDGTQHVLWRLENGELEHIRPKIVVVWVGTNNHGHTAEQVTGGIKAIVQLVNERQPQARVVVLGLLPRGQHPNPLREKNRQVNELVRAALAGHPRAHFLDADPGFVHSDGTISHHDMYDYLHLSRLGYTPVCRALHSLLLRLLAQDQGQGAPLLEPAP
# pPAFAH FP inh = pPAFAH enzyme inhibitors, primary screen, biochemical, fluorescence polarization, human. recombinant pPAFAH, FP-rhodamine probe fluorescence polarization. inhibition, % at 3.39 µM. 1.5% of 330,000 active. AID 463082, 2010;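 active means inhibition above the mean inhibition across the screen plus 3 SD, cut at about 25% in these data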;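 further: inhibitors block binding of the rhodamine activity-based probe so polarization drops; 0% = enzyme with DMSO and 100% = wells lacking pPAFAH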
# Target sequence (Q13093 whole entry, looked up): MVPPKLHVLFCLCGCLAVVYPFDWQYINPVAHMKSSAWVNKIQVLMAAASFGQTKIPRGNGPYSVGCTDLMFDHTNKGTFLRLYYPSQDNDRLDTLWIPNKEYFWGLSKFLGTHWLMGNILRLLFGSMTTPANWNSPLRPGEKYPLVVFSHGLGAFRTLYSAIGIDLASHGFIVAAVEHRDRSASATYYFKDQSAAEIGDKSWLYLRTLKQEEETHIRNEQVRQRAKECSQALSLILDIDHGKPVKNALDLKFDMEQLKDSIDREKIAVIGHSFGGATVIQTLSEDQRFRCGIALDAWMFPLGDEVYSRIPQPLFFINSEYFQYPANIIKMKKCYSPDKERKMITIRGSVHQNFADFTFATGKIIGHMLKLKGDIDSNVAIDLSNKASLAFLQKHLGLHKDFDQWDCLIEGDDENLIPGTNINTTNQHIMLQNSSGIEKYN
# PAFAH2 inh = PAFAH2 enzyme inhibitors, primary screen, biochemical, fluorescence polarization, human; Platelet-activating factor acetylhydrolase 2, cytoplasmic (Homo sapiens), Q99487; recombinant PAFAH2, FP-rhodamine activity probe; inhibition, % at 3.39 µM; 0.99% of 340,000 active; AID 492956, 2010;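 active means inhibition above the mean over all tested compounds plus 3 SD, cut at about 30% in these data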;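 further: inhibitors block probe labeling of enzyme so polarization drops; 0% = enzyme with DMSO and 100% = wells lacking PAFAH2 protein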
# HTRA1 inh = HTRA1 serine protease inhibitors, primary screen, biochemical, fluorescence polarization, HTS; Q92743; recombinant HTRA1, FP-rhodamine activity-based probe; inhibition, % at 5.96 µM; 0.5% of 340,000 active; AID 504803, 2011; in the data active means inhibition above about 36%;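 further: 0% = enzyme with DMSO and 100% = wells lacking enzyme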
# PAFAH1B2 inh = PAFAH1B2 enzyme inhibitors, primary screen, biochemical, fluorescence polarization, human; recombinant PAFAH1B2, FP-rhodamine activity probe; inhibition, % at 3.39 µM; 1.2% of 340,000 active;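 active means inhibition above the mean of all tested compounds plus 3 SD, cut at about 24% in these data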;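 further: 0% = enzyme with DMSO and 100% = wells lacking PAFAH1B2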
# mABHD4 FP = ABHD4 inhibitors, primary screen, biochemical, fluorescence polarization, mouse; inhibition, % at 8.92 µM; (Lyso)-N-acylphosphatidylethanolamine lipase (Mus musculus), Q8VD66; 0.54% of 370,000 active; purified mABHD4, FP-Rh probe fluorescence polarization; AID 720543, 2013;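 active means inhibition exceeding the mean over every tested compound plus 3 SD, cut at about 30% in these data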;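 further: 0% = plate median of compound wells and 100% = S159A mutant with DMSO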
#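 Material: mouse ABHD4 enzyme, wild type; Benchmarks: S159A mutant high control, sample median low control; Buffer or medium: HEPES pH 7.0, NaCl, Pluronic buffer; Signal: fluorescence polarization; Read-out: percent inhibition of probe binding, normalized to plate controls; Timing: pre-incubation 45 min, probe exposure 60 min, at 25 °C; Dosing: 8.92 µM, single dose.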
# PAFAH2 FP conf = PAFAH2 enzyme inhibitors, confirmation, biochemical, fluorescence polarization, human; inhibition, % at 3.39 µM; shares compounds with PAFAH2 inh; 65% of 2,300 active; recombinant PAFAH2, FP-rhodamine activity probe;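 active means mean inhibition over three repeats above a set limit taken from the earlier primary screen, cut at about 30% in these data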;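 further: inhibitor blocks binding of rhodamine activity probe so polarization falls; 0% = enzyme with DMSO and 100% = wells lacking PAFAH2 protein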
# * marks the source's active call; other numbers are inactive results; / = no result shown. Rows were chosen to be rich in hits. Some 2.8% of all compounds tested hit in one or more screens of this group.
SMILES,PAFAH1B3 FP inh,pPAFAH FP inh,PAFAH2 inh,HTRA1 inh,PAFAH1B2 inh,mABHD4 FP,PAFAH2 FP conf
Nc1[nH]c(C(=O)c2ccccc2)c(-c2ccc(F)cc2)c1C(=O)NCCc1c[nH]c2ccccc12,/,/,/,/,/,20,/
CCOC(=O)c1ccccc1NC(=O)C1CCCO1 (stereo unspecified),3,8,42*,2,-2,3,1
O=C(COC(=O)C1=COCCO1)Nc1cccc(Oc2ccccc2)c1,10,4,90*,-11,5,-2,74*
CCCCOCCCNC(=O)C[C@H]1C[C@@]2(C(=O)OC)C(=C[C@H](C(C)C)O[C@@H]2C2CC2)N(Cc2ccc3c(c2)OCO3)C1=O,/,/,/,/,/,1,/
Cc1ccc(C(=O)ONc2ccc(N=O)cc2)cc1,-4,10,57*,-8,0,-14,52*
Cc1cccc(NC(=O)COC(=O)c2cccc(S(=O)(=O)N3CCCCCC3)c2)c1,-6,20,74*,-41,3,-18,63*
O=C(COC(=O)/C=C/c1ccc(S(=O)(=O)N2CCOCC2)cc1)Nc1ccc(F)c(F)c1F,3,5,33*,1,4,2,34*
O=C(COC(=O)c1cccc(S(=O)(=O)N2CCc3ccccc3C2)c1)NCc1ccco1,1,23,-1,-4,10,-4,/
COCCn1c(C23CC4CC(CC(C4)C2)C3)n[nH]c1=S,7,5,5,4,5,-2,/
CCOC(=O)[C@]12CCCC=C1N(Cc1ccc(OC)cc1)C(=O)[C@@H]2CC(=O)N1CCSCC1,/,/,/,/,/,-2,/
CC(=O)N1C(C)(C)CC(=NOC(=O)c2ccccc2)CC1(C)C,9,6,67*,-6,4,0,57*
Cc1ccc2nc(-c3cccc(N)c3)oc2c1,4,2,3,4,-1,3,/
O=C(COC(=O)c1ccc2c(c1)OCO2)Nc1ccccc1Cl,5,1,58*,-2,6,2,44*
Cc1cc(C)cc(NC(=O)COC(=O)c2cccc(S(=O)(=O)N3CCCCC3)c2)c1,6,9,65*,-37,-4,-16,52*
Cn1c2ccccc2n2c(=O)c(Cl)c(-c3ccccc3)c(C#N)c12,12,5,39*,8,5,4,24
COc1ccccc1/C=N/NC(=O)c1ccc(C)nc1,9,2,8,5,3,-2,/
COC(=O)[C@]12C[C@H](CC(=O)N3CCSCC3)C(=O)N(CCc3ccc(OC)c(OC)c3)C1=C[C@H](C1CCCC1)O[C@@H]2C,/,/,/,/,/,4,/
COc1ccc(CNC(=O)COC(=O)c2n[nH]c3ccccc23)cc1,2,2,10,-16,-1,5,/
C=CCNC(=O)CN(C(=O)Cc1ccc(Cl)cc1)c1cccc(Br)c1,/,/,/,/,/,-1,/
CC(NC(=O)COC(=O)/C=C/c1ccco1)c1ccccc1 (stereo unspecified),1,1,49*,3,6,2,38*
COc1ccccc1-n1c(C)c2c(OC)cccc(=O)c2c1C,5,13,39*,7,4,-9,55*
O=C(c1cc(F)ccc1F)N(Cc1ccccn1)CC1CCCO1 (stereo unspecified),/,/,/,/,/,0,/
CCN(CC)S(=O)(=O)c1ccc(/C=C/C(=O)OCC(=O)Nc2cccc3ccccc23)cc1,-7,21,53*,-10,-1,-7,62*
COc1cccc(C(=O)O/N=C(\N)c2ccc(C)cc2)c1,16,5,6,-2,2,9,/
CC(C)(C)NC(=O)COC(=O)/C=C/c1ccc(F)cc1,9,5,65*,-3,0,1,47*
SMILES,PAFAH1B3 FP inh,pPAFAH FP inh,PAFAH2 inh,HTRA1 inh,PAFAH1B2 inh,mABHD4 FP,PAFAH2 FP conf
O=c1oc2ccc(Br)cc2cc1S(=O)(=O)c1ccc(F)cc1,-1,5,80*,-6,11,/,63*
Cc1ccc2nc(-c3ccc(NC(=O)CSc4nnc(Cc5cccs5)n4C)cc3)sc2c1,/,/,/,/,/,-13,/
NC(=S)n1[nH]c(-c2ccc([N+](=O)[O-])cc2)c(N=Nc2cccc(Cl)c2)c1=O,17,/,36*,-1,16,18,25
Cc1onc(C(=O)N2CCN(C(c3ccc(F)cc3)c3ccc(F)cc3)CC2)c1[N+](=O)[O-],/,/,/,/,/,-5,/
C[C@H](O)[C@@H]1C(=O)N2CCc3c([nH]c4c(-c5ccc6c(c5)OCO6)cccc34)[C@@H]2C[C@@H]1N(C)C(=O)NC1CCCCC1,/,/,/,/,/,0,/
COc1ccc2oc(C(=O)OCC(=O)N3CCCCC3)c(C)c2c1,-2,1,0,-7,-1,-3,/
CC(NC(=O)COC(=O)/C=C/c1ccc2c(c1)OCO2)c1ccccc1 (stereo unspecified),1,1,47*,3,7,4,38*
O=C(COC(=O)CNC(=O)c1ccc(F)cc1)Nc1cccc(S(=O)(=O)N2CCCC2)c1,12,7,5,-1,6,1,/
Cc1cc(Nc2cccc(Br)c2)c2ccccc2n1,4,2,50*,-5,-3,4,8
C[C@H]1[C@@H](NCc2cccs2)CC[C@@]23CCCN2C(=O)CCC[C@@H]13,/,/,/,/,/,0,/
COc1ccc(NS(=O)(=O)c2cccc(C(=O)N3CCC3)c2)cc1,6,17,-5,0,6,4,/
COc1ccc(/C=C2\SC(=S)N(CCCC(=O)NNC(=O)c3ccccc3O)C2=O)cc1,3,15,5,33,4,6,/
CCCCNC(=O)COC(=O)c1ccc(NC(C)=O)cc1,8,4,70*,1,5,-2,54*
C[C@H]1[C@@H](NC(=O)c2ccc(C(F)(F)F)cc2)CC[C@@]23CCCN2C(=O)CCC[C@@H]13,/,/,/,/,/,2,/
COC(=O)c1cc(Cl)c(N)cc1OC,-1,2,0,1,6,-2,/
Nc1cc(Cl)ccc1C(=O)OCC(=O)NC1CCCCCCC1,0,7,47*,-4,1,-2,41*
C=CCN1C(=O)[C@@H](CC(=O)NCCc2ccccc2OC)[C@]2(C(=O)OCC)CCCCC/C=C/12,/,/,/,/,/,-1,/
Cc1ccc(C(=O)OCC(=O)NCc2ccc(Cl)cc2Cl)o1,1,4,56*,-20,8,-3,42*
COc1ccc(C(=O)Oc2c(CN3CCOCC3)cc(Cl)c3cccnc23)cc1OC,/,-4,/,/,/,6,/
COc1ccc(NC2CC(=O)N(c3ccccc3)C2=O)cc1 (stereo unspecified),4,0,41*,-3,7,-4,2

# High-throughput results (PubChem)
